From PubChem BioAssay
Hits are enriched below; roughly 5.2% of the tested compounds scored in any of these assays.
AP ELISA ortho: alternative complement pathway inhibitors, primary screen, biochemical, ELISA, human serum, orthogonally pooled compounds | LPS-coated ELISA, C3 deposition; tested in compound mixtures | inhibition, % at 5 µM | 0.08% of 62,000 active;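 active means inhibition above 30% in each of the two pooled mixtures holding the compound, so the lower value exceeds 30%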;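 further: 0% = serum in Mg-EGTA without compound and 100% = EDTA serum blank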
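Assay system: Human serum alternative complement pathway, C3 deposition on LPS-coated wells | Incubation: 1 h serum-compound exposure at 37 °C | Doses: 5 µM per compound in ten-compound mixtures | Read-out: Percent inhibition | Technique: ELISA with HRP anti-human C3 antibody, TMB substrate, absorbance 450 nm | Replication: Two pool placements per compound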
Ecoli tolC: growth inhibitors of E. coli tolC mutant, primary screen, strain BW25113 ΔtolC::kan, 384-well; 2.2% of 65,000 active; growth inhibition, % at 10 µM (by protocol); OD615;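 active means growth inhibition at or above a cutoff equal to the mean over every tested compound plus 3 SD, cut at about 60% in these data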;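 further: growth measured after 20 h incubation at 37 °C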
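signal = optical density read at 615 nm | test system = E. coli ΔtolC::kan strain BW25113 | timing = 20 h compound exposure of bacteria at 37 °C | buffer or medium = LB medium plus 50 µg/mL kanamycin | compound dosing = 10 µM final, single dose | evaluation = % inhibition of E. coli growth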
M1 antagonist: antagonists of rat M1 muscarinic receptor | Muscarinic acetylcholine receptor M1 (Rattus norvegicus), P08482 | CHO-M1 cells, Fluo-4 calcium, ACh EC80 antagonist mode; hits give low values | B-score at 10 µM | 3.4% of 64,000 active | AID 628, 2007;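 active means calcium fluorescence response, raw or row-and-column corrected B-score, differing from the plate sample mean either way at a set confidence level, mostly lower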
Target sequence (P08482 whole entry, looked up): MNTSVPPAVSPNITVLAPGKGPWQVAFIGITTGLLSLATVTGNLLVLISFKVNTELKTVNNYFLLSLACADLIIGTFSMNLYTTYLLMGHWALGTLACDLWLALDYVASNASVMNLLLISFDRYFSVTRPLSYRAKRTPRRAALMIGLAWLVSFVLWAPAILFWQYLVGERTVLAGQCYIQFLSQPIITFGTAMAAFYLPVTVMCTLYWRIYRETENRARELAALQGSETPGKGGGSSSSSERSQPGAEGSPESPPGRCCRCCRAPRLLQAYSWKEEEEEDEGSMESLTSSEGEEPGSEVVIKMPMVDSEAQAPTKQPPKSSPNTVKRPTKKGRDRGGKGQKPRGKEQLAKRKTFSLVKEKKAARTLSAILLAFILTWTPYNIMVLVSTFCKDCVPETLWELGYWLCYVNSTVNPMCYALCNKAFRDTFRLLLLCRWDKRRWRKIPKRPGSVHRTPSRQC
M1 agonist: M1 muscarinic receptor agonists, primary screen, CHO-M1 cells, Fluo-4 calcium, agonist mode; Muscarinic acetylcholine receptor M1; Fluo-4 calcium fluorescence; hits give high values; B-score at 10 µM; 3% of 64,000 active; AID 626, 2007;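 active means fluorescence rise, raw or as B-score row- and column-corrected plate score, outside the 99.7% band of its plate's samples, either direction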
WNV NS2B-NS3 inh: inhibitors of WNV NS2B-NS3 protease, primary screen, biochemical, fluorogenic substrate. Genome polyprotein (West Nile virus), P06935. fluorogenic substrate Ex360/Em465; hits give low values. z-score (test concentration not listed). 0.18% of 65,000 active. AID 577, 2007; in the data active means z-score below about -3
Ecoli WT expand: growth inhibitors of wild-type E. coli, primary screen, strain BW25113, expanded library, OD600; OD600 absorbance; 0.15% of 98,000 active; growth inhibition, % at 100 µM;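 active means growth inhibition above about 50% at one test dose, limit read from the data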;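 further: growth measured after 20 h incubation at 37 °C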
Numbers without * were called inactive; . = no result shown.

SMILES | AP ELISA ortho | Ecoli tolC | M1 antagonist | M1 agonist | WNV NS2B-NS3 inh | Ecoli WT expand
C=CCn1c(N)c(C(=O)Nc2cccc(C)c2)c2nc3ccccc3nc21 | . | . | . | . | . | 0.0
Cn1c(SCC(=O)N2c3ccccc3Sc3ccc(Cl)cc32)nnc1-c1ccco1 | 15.9 | 64.6* | -0.426 | -0.465 | -1.09 | -7.0
Cc1cc(C)c(S(=O)(=O)NCC23C=CC(O2)C2C(=O)N(c4ccccc4)C(=O)C23)c(C)c1 (stereo not given) | . | . | . | . | . | 1.0
CCC(NC(=O)NCCCn1ccnc1)(C(F)(F)F)C(F)(F)F | 6.7 | -8.9 | 1.38 | -0.6 | -1.76 | 7.0
COc1ccc(-c2nnc(NC(=O)c3cc(Cl)ccc3Cl)o2)cc1 | 27.2 | 98.1* | -0.363 | 0.44 | -0.86 | 1.0
CCSC1=C(C#N)C(c2ccc(Cl)cc2)C2=C(CCCC2=O)N1 (stereo not given) | 8.5 | 96.3* | 0.722 | -0.21 | 0.16 | -12.0
Cc1ccc(C(=O)CCNc2ccc(Cl)cc2)o1 | . | . | . | . | . | 6.0
O=[N+]([O-])c1ccc(CSc2nc3ccccc3o2)cc1 | . | . | . | . | . | 3.0
COc1ccc(-c2cnc(SCC(=O)Nc3ccc4c(c3)OCO4)n2Cc2ccco2)cc1 | 6.5 | 66.0* | -0.154 | -1.29 | 0.88 | -19.0
CON1C(=O)C(=O)N(OC)C2CCCCC21 (stereo not given) | . | . | . | . | . | -4.0
N=c1c(C(=O)NCc2ccccc2)cc2c(=O)n3ccccc3nc2n1Cc1ccco1 | -1.4 | 5.7 | -1.73 | 2.84 | 0.15 | -8.0
O=C(NCc1ccc2c(c1)OCO2)c1ccc(-c2ccc(Cl)cc2)o1 | 12.1 | 79.0* | 1.15 | 0.614 | -2.2 | -21.0
Cc1nc2ccccc2c(=O)n1/N=C/c1ccccc1 | . | . | . | . | . | 0.0
Cn1nc(-c2ccc(N3CCOCC3)c(NC(=O)COc3ccccc3)c2)c2ccccc2c1=O | -18.0 | 64.7* | -1.03 | 1.5 | -0.05 | .
O=C(CSc1nnnn1C1CCCCC1)Nc1cccc(NC(=O)c2ccco2)c1 | -1.4 | 73.2* | 0.113 | 2.77 | 0.15 | -5.0
N#Cc1c(NC(=O)C2CC(c3ccccc3Cl)=NO2)sc2c1CCC2 (stereo not given) | . | . | . | . | . | -1.0
O=C(Nc1ccn(Cc2ccc(Cl)cc2)n1)c1ccc2c(c1)OCO2 | 12.8 | 62.7* | -0.396 | -0.38 | -0.55 | 7.0
CCCCOC(=O)c1[nH]c2c(c1C)C(=O)CC(c1cc(OC)c(OC)c(OC)c1)C2 (stereo not given) | 5.2 | 10.2 | -0.507 | -0.00289 | -0.37 | 0.0
CCCc1ccc(OCc2ccc(C(=O)N3CCN(c4ccccn4)CC3)o2)c(OC)c1 | 1.4 | 100.0* | -0.685 | 5.45* | 0.54 | -14.0
O=C(CCn1c(=O)sc2ccccc21)NCCN1CCOCC1 | 19.9 | -10.6 | -0.106 | -0.743 | 0.5 | .
CCOc1ccc(C(=O)N2CCN(c3cccc(C)c3C)CC2)cc1 | -1.5 | 81.5* | -0.485 | -0.559 | 1.45 | 4.0
Cc1ccc2nc3c(cc(C#N)c(=N)n3CC3CCCO3)c(=O)n2c1 (stereo not given) | 26.1 | -7.4 | -1.38 | 9.01* | 0.48 | .
CCCCCCCCCCn1c2c(c(=N)c3c1CCC3)CCC2 | . | . | . | . | . | 100.0*
COc1ccc(C2(O)CCN(C(=O)NC3CCCCC3)CC2)cc1 | 9.5 | -7.7 | -0.0213 | -0.857 | 0.78 | 1.0
CCN(CC)C(=O)C1CCCN(C/C(C)=C/c2ccccc2)C1 (stereo not given) | -13.7 | -5.9 | 0.0402 | 0.616 | 1.87 | -14.0
SMILES | AP ELISA ortho | Ecoli tolC | M1 antagonist | M1 agonist | WNV NS2B-NS3 inh | Ecoli WT expand
CCS(=O)(=O)NCCc1csc(C)n1 | 9.2 | -16.0 | 0.983 | 0.578 | -0.23 | 3.0
COc1nc(Nc2nc3ccccc3c(=O)[nH]2)nc2ccc(C)cc12 | 0.0 | 1.1 | -2.09* | 1.53 | -0.76 | .
CCN(CC(=O)Nc1c(C(=O)OC)[nH]c2ccc(C)cc12)c1ccc2c(c1)OCO2 | 9.4 | 4.7 | 0.232 | 0.168 | 1.22 | 0.0
CC(=O)Nc1c(O)n(C)c2ccccc12 | -3.9 | -24.6 | 0.38 | -0.404 | 0.17 | 5.0
Cc1cccc(-n2ncc3c(N4CC(C)CC(C)C4)ncnc32)c1 (stereo not given) | 27.2 | 63.5* | -0.538 | -1.65 | -1.98 | 1.0
CN(CC(=O)O/N=C(\N)c1cccc([N+](=O)[O-])c1)S(=O)(=O)c1ccccc1 | . | . | . | . | . | 8.0
CCCCC(=O)Nc1c(C)cc(C)cc1Cl | . | . | . | . | . | 8.0
CN(C)c1ccc(/C=N/n2ncc3ccccc32)cc1 | 3.1 | 61.5* | 0.0131 | -0.0378 | -0.72 | -4.0
CCOc1ccc(N2C(=O)CC(N3CCN(c4ccc(C(=O)c5ccncc5)cc4)CC3)C2=O)cc1 (stereo not given) | 8.1 | -6.4 | 1.04 | -0.699 | 0.05 | .
COc1ccc(-c2nnc(NC(=O)c3ccc(F)cc3)o2)cc1 | . | . | . | . | . | 51.0*
Cc1noc(C)c1CSc1cc(C)c2ccccc2n1 | 8.3 | 21.4 | 0.0315 | -0.497 | -0.4 | -15.0
O=C(Nc1ccc(C(F)(F)F)cc1Cl)c1ccc(Cn2cc(Br)cn2)o1 | -2.2 | 98.8* | -0.462 | -0.253 | 0.56 | 1.0
CCOC(=O)c1c(C)c(C(=O)Nc2cc(OC)ccc2OC)c(C)n1CC | 18.5 | 68.0* | 0.343 | 0.781 | -0.97 | 5.0
C=CCNc1ncnc2c1[nH]c1ccc(Cl)cc12 | . | . | . | . | . | 73.0*
CCOC(=O)Cc1c(C)nc2c(-c3cccc(Br)c3)c[nH]n2c1=O | 1.3 | 100.0* | 0.0559 | -1.7 | 0.07 | 12.0
Oc1ccc(C=Nc2ccc3ncccc3c2)c(O)c1 | . | 13.0 | -0.141 | -0.0101 | 0.2 | 6.0
CC(=O)Nc1nc2ccccc2n1CCOc1ccccc1Cl | 0.8 | 10.1 | 0.779 | -1.03 | -5.59* | 4.0
Cc1c(CCC(=O)O)c(=O)oc2cc(O)ccc12 | 2.4 | -10.3 | 0.375 | -0.778 | 3.7 | -2.0
CSc1cccc(NC(=O)CN(c2cc(C)ccc2C)S(C)(=O)=O)c1 | -5.4 | 7.7 | 1.24* | -0.462 | -0.12 | -16.0
Cc1cc(Cl)ccc1NC(=O)CSc1nnc(-c2ccncc2)n1Cc1ccco1 | 11.0 | 5.7 | -0.896 | 0.104 | -0.37 | 9.0
CCN(CC)C(=O)C(C)OC(=O)COc1ccc(Cl)cc1C (stereo not given) | 3.6 | -3.6 | 1.86* | -0.365 | 0.62 | -1.0
O=C(Nc1cccc(Cl)c1)N(CCCN1CCOCC1)Cc1ccccc1F | 12.4 | 68.2* | 0.685 | 1.55 | 0.33 | 40.0
CS(=O)c1nc(-c2ccc(Br)cc2)cc(-c2ccccc2)c1C#N (stereo not given) | 9.8 | 95.1* | 0.127 | 0.145 | -0.15 | -9.0
O=C(Nc1ccccc1)N(CCCN1CCOCC1)Cc1ccccc1F | -8.9 | -7.5 | -0.208 | -0.149 | -0.56 | 0.0
CN(C1CCCCC1)S(=O)(=O)c1ccc2c(c1)c(=O)c(C(=O)NCCN1CCCC1)cn2C | 22.4 | -8.4 | 0.159 | 1.21 | -2.09 | -2.0
CCOc1cc(Br)ccc1S(=O)(=O)N1CC(C)OC(C)C1 (stereo not given) | . | . | . | . | . | 0.0
